Measurements as given in ChEMBL document CHEMBL2157880, “Synthesis, antimycobacterial and antibacterial activity of ciprofloxacin derivatives containing a N-substituted benzyl moiety” (2012).
Converted amounts (≈) assume the structure as drawn.

What was measured:
Format in all cases: functional
[1] = tested on: Mycobacterium tuberculosis; test: Antimycobacterial activity against Mycobacterium tuberculosis H37Rv ATCC 27294 by microplate alamar blue assay
Procedure, shortened: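 Microplate Alamar Blue fluorescence assay on strain H37Rv ATCC 27294. MIC was the lowest concentration cutting fluorescence by ≥90% against the mean of replicate bacterium-only controls.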

[2] = tested on: Staphylococcus aureus; test: Antibacterial activity against Staphylococcus aureus ATCC 2592 after 18 to 24 hrs by NCCLS method
Procedure, shortened: (§1)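 Standard NCCLS (M100-S11) MIC testing against Gram-positive and Gram-negative strains. Plates were incubated at 35 °C for 18–24 h. The MIC was read as the lowest concentration giving complete inhibition of visible bacterial growth.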

[3] = tested on: Staphylococcus aureus; test: Antibacterial activity against methicillin-sensitive Staphylococcus aureus 10-11 after 18 to 24 hrs by NCCLS method; procedure, shortened: as §1
[4] = tested on: Staphylococcus aureus; test: Antibacterial activity against methicillin-sensitive Staphylococcus aureus 10-13 after 18 to 24 hrs by NCCLS method; procedure, shortened: as §1
[5] = tested on: Staphylococcus aureus; test: Antibacterial activity against methicillin-sensitive Staphylococcus aureus 10-14 after 18 to 24 hrs by NCCLS method; procedure, shortened: as §1
[6] = tested on: Staphylococcus aureus; test: Antibacterial activity against methicillin-resistant Staphylococcus aureus 10-11 after 18 to 24 hrs by NCCLS method
Procedure, shortened: (§2)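 Incubated at 35 °C for 18–24 h under NCCLS (M100-S11) standards. MIC was read as the lowest concentration giving complete inhibition of visible bacterial growth.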

[7] = tested on: Staphylococcus aureus; test: Antibacterial activity against methicillin-resistant Staphylococcus aureus 10-13 after 18 to 24 hrs by NCCLS method; procedure, shortened: as §2
[8] = tested on: Staphylococcus aureus; test: Antibacterial activity against methicillin-resistant Staphylococcus aureus 10-15 after 18 to 24 hrs by NCCLS method; procedure, shortened: as §2
[9] = tested on: Staphylococcus epidermidis; test: Antibacterial activity against methicillin-sensitive Staphylococcus epidermidis 10-11 after 18 to 24 hrs by NCCLS method; procedure, shortened: as §1
[10] = tested on: Staphylococcus epidermidis; test: Antibacterial activity against methicillin-sensitive Staphylococcus epidermidis 10-15 after 18 to 24 hrs by NCCLS method; procedure, shortened: as §2
[11] = tested on: Staphylococcus epidermidis; test: Antibacterial activity against methicillin-resistant Staphylococcus epidermidis 10-10 after 18 to 24 hrs by NCCLS method; procedure, shortened: as §2
[12] = tested on: Staphylococcus epidermidis; test: Antibacterial activity against methicillin-resistant Staphylococcus epidermidis 10-13 after 18 to 24 hrs by NCCLS method; procedure, shortened: as §2
[13] = tested on: Enterococcus faecalis; test: Antibacterial activity against Enterococcus faecalis 10-5 after 18 to 24 hrs by NCCLS method; procedure, shortened: as §1
[14] = tested on: Enterococcus faecalis; test: Antibacterial activity against Enterococcus faecalis 10-6 after 18 to 24 hrs by NCCLS method; procedure, shortened: as §1
[15] = tested on: Enterococcus faecalis; test: Antibacterial activity against Enterococcus faecalis 10-7 after 18 to 24 hrs by NCCLS method; procedure, shortened: as §1
[16] = tested on: Enterococcus faecium; test: Antibacterial activity against Enterococcus faecium 10-6 after 18 to 24 hrs by NCCLS method; procedure, shortened: as §1
[17] = tested on: Enterococcus faecium; test: Antibacterial activity against Enterococcus faecium 10-9 after 18 to 24 hrs by NCCLS method; procedure, shortened: as §1
[18] = tested on: Streptococcus pneumoniae; test: Antibacterial activity against Streptococcus pneumoniae 10-1 after 18 to 24 hrs by NCCLS method; procedure, shortened: as §1
[19] = tested on: Streptococcus pneumoniae; test: Antibacterial activity against Streptococcus pneumoniae 10-6 after 18 to 24 hrs by NCCLS method; procedure, shortened: as §1
[20] = tested on: Escherichia coli; test: Antibacterial activity against Escherichia coli ATCC 25922 after 18 to 24 hrs by NCCLS method; procedure, shortened: as §1
[21] = tested on: Escherichia coli; test: Antibacterial activity against Escherichia coli 10-1 after 18 to 24 hrs by NCCLS method; procedure, shortened: as §1
[22] = tested on: Escherichia coli; test: Antibacterial activity against Escherichia coli 10-2 after 18 to 24 hrs by NCCLS method; procedure, shortened: as §1
[23] = tested on: Escherichia coli; test: Antibacterial activity against Escherichia coli 10-3 after 18 to 24 hrs by NCCLS method; procedure, shortened: as §1
[24] = tested on: Escherichia coli; test: Antibacterial activity against extended spectrum beta-lactamases producing Escherichia coli 10-2 after 18 to 24 hrs by NCCLS method; procedure, shortened: as §1
[25] = tested on: Escherichia coli; test: Antibacterial activity against extended spectrum beta-lactamases producing Escherichia coli 10-3 after 18 to 24 hrs by NCCLS method; procedure, shortened: as §1
[26] = tested on: Escherichia coli; test: Antibacterial activity against extended spectrum beta-lactamases producing Escherichia coli 10-4 after 18 to 24 hrs by NCCLS method; procedure, shortened: as §1
[27] = tested on: Klebsiella pneumoniae; test: Antibacterial activity against Klebsiella pneumoniae 10-2 after 18 to 24 hrs by NCCLS method; procedure, shortened: as §1
[28] = tested on: Klebsiella pneumoniae; test: Antibacterial activity against Klebsiella pneumoniae 10-3 after 18 to 24 hrs by NCCLS method; procedure, shortened: as §1
[29] = tested on: Klebsiella pneumoniae; test: Antibacterial activity against Klebsiella pneumoniae 10-4 after 18 to 24 hrs by NCCLS method; procedure, shortened: as §1
[30] = tested on: Klebsiella pneumoniae; test: Antibacterial activity against extended spectrum beta-lactamases producing Klebsiella pneumoniae 10-1 after 18 to 24 hrs by NCCLS method; procedure, shortened: as §1
[31] = tested on: Klebsiella pneumoniae; test: Antibacterial activity against extended spectrum beta-lactamases producing Klebsiella pneumoniae 10-2 after 18 to 24 hrs by NCCLS method; procedure, shortened: as §1
[32] = tested on: Klebsiella pneumoniae; test: Antibacterial activity against extended spectrum beta-lactamases producing Klebsiella pneumoniae 10-3 after 18 to 24 hrs by NCCLS method; procedure, shortened: as §1
[33] = tested on: Pseudomonas aeruginosa; test: Antibacterial activity against Pseudomonas aeruginosa 10-5 after 18 to 24 hrs by NCCLS method; procedure, shortened: as §1
[34] = tested on: Pseudomonas aeruginosa; test: Antibacterial activity against Pseudomonas aeruginosa 10-9 after 18 to 24 hrs by NCCLS method; procedure, shortened: as §1
[35] = tested on: Pseudomonas aeruginosa; test: Antibacterial activity against Pseudomonas aeruginosa 10-12 after 18 to 24 hrs by NCCLS method; procedure, shortened: as §1
[36] = tested on: Pseudomonas aeruginosa; test: Antibacterial activity against Pseudomonas aeruginosa 10-15 after 18 to 24 hrs by NCCLS method; procedure, shortened: as §1
[37] = tested on: Pseudomonas aeruginosa; test: Antibacterial activity against Pseudomonas aeruginosa 10-18 after 18 to 24 hrs by NCCLS method; procedure, shortened: as §1
[38] = tested on: Pseudomonas aeruginosa; test: Antibacterial activity against Pseudomonas aeruginosa 10-20 after 18 to 24 hrs by NCCLS method; procedure, shortened: as §1

SMILES	MIC [1] [µg/mL]	MIC [2] [µg/mL]	MIC [3] [µg/mL]	MIC [4] [µg/mL]	MIC [5] [µg/mL]	MIC [6] [µg/mL]	MIC [7] [µg/mL]	MIC [9] [µg/mL]	MIC [10] [µg/mL]	MIC [11] [µg/mL]	MIC [12] [µg/mL]	MIC [13] [µg/mL]	MIC [14] [µg/mL]	MIC [15] [µg/mL]	MIC [16] [µg/mL]	MIC [17] [µg/mL]	MIC [18] [µg/mL]	MIC [19] [µg/mL]	MIC [27] [µg/mL]	MIC [28] [µg/mL]	other results
COc1cc(Br)c(CN2CCN(c3cc4c(cc3F)c(=O)c(C(=O)O)cn4C3CC3)CC2)cc1OC	> 32	2 (≈ 3.57 µM)	4 (≈ 7.14 µM)	4 (≈ 7.14 µM)	4 (≈ 7.14 µM)	32 (≈ 57.1 µM)	32 (≈ 57.1 µM)	8 (≈ 14.3 µM)	> 128	> 128	32 (≈ 57.1 µM)	> 128	> 128	> 128	8 (≈ 14.3 µM)	> 128	8 (≈ 14.3 µM)	> 128	> 128	8 (≈ 14.3 µM)	MIC [8]: 32 µg/mL (≈ 57.1 µM); MIC [20]: 0.25 µg/mL (≈ 0.446 µM); MIC [21]: > 128 µg/mL; MIC [22]: > 128 µg/mL; MIC [23]: > 128 µg/mL; MIC [24]: > 128 µg/mL; MIC [25]: > 128 µg/mL; MIC [26]: > 128 µg/mL; MIC [29]: > 128 µg/mL; MIC [30]: > 128 µg/mL; MIC [31]: > 128 µg/mL; MIC [32]: > 128 µg/mL; MIC [33]: 8 µg/mL (≈ 14.3 µM); MIC [34]: 8 µg/mL (≈ 14.3 µM); MIC [35]: 8 µg/mL (≈ 14.3 µM); MIC [36]: 16 µg/mL (≈ 28.6 µM); MIC [37]: 8 µg/mL (≈ 14.3 µM); MIC [38]: 16 µg/mL (≈ 28.6 µM)
COc1cc(CN2CCN(c3cc4c(cc3F)c(=O)c(C(=O)O)cn4C3CC3)CC2)cc(OC)c1	2 (≈ 4.15 µM)	1 (≈ 2.08 µM)	1 (≈ 2.08 µM)	0.5 (≈ 1.04 µM)	1 (≈ 2.08 µM)	128 (≈ 266 µM)	> 128	4 (≈ 8.31 µM)	128 (≈ 266 µM)	> 128	128 (≈ 266 µM)	128 (≈ 266 µM)	> 128	> 128	16 (≈ 33.2 µM)	> 128	8 (≈ 16.6 µM)	> 128	> 128	64 (≈ 133 µM)	MIC [8]: 64 µg/mL (≈ 133 µM); MIC [20]: 1 µg/mL (≈ 2.08 µM); MIC [21]: > 128 µg/mL; MIC [22]: > 128 µg/mL; MIC [23]: > 128 µg/mL; MIC [24]: > 128 µg/mL; MIC [25]: > 128 µg/mL; MIC [26]: > 128 µg/mL; MIC [29]: > 128 µg/mL; MIC [30]: > 128 µg/mL; MIC [31]: > 128 µg/mL; MIC [32]: > 128 µg/mL; MIC [33]: 64 µg/mL (≈ 133 µM); MIC [34]: 128 µg/mL (≈ 266 µM); MIC [35]: 64 µg/mL (≈ 133 µM); MIC [36]: 64 µg/mL (≈ 133 µM); MIC [37]: 128 µg/mL (≈ 266 µM); MIC [38]: 64 µg/mL (≈ 133 µM)
COc1cc(CN2CCN(c3cc4c(cc3F)c(=O)c(C(=O)O)cn4C3CC3)CC2)ccc1OCc1ccccc1	16 (≈ 28.7 µM)	2 (≈ 3.59 µM)	0.5 (≈ 0.897 µM)	2 (≈ 3.59 µM)	1 (≈ 1.79 µM)	> 128	> 128	1 (≈ 1.79 µM)	32 (≈ 57.4 µM)	128 (≈ 230 µM)	64 (≈ 115 µM)	32 (≈ 57.4 µM)	64 (≈ 115 µM)	32 (≈ 57.4 µM)	16 (≈ 28.7 µM)	32 (≈ 57.4 µM)	16 (≈ 28.7 µM)	32 (≈ 57.4 µM)	> 128	32 (≈ 57.4 µM)	MIC [8]: > 128 µg/mL; MIC [20]: 0.5 µg/mL (≈ 0.897 µM); MIC [21]: > 128 µg/mL; MIC [22]: 32 µg/mL (≈ 57.4 µM); MIC [23]: > 128 µg/mL; MIC [24]: > 128 µg/mL; MIC [25]: > 128 µg/mL; MIC [26]: > 128 µg/mL; MIC [29]: > 128 µg/mL; MIC [30]: > 128 µg/mL; MIC [31]: > 128 µg/mL; MIC [32]: > 128 µg/mL; MIC [33]: 32 µg/mL (≈ 57.4 µM); MIC [34]: 64 µg/mL (≈ 115 µM); MIC [35]: 32 µg/mL (≈ 57.4 µM); MIC [36]: 64 µg/mL (≈ 115 µM); MIC [37]: 32 µg/mL (≈ 57.4 µM); MIC [38]: 32 µg/mL (≈ 57.4 µM)
O=C(O)c1cn(C2CC2)c2cc(N3CCNCC3)c(F)cc2c1=O [CIPROFLOXACIN]	0.5 (≈ 1.51 µM)	0.25 (≈ 0.754 µM)	0.5 (≈ 1.51 µM)	0.5 (≈ 1.51 µM)	0.5 (≈ 1.51 µM)	32 (≈ 96.6 µM)	128 (≈ 386 µM)	0.5 (≈ 1.51 µM)	8 (≈ 24.1 µM)	8 (≈ 24.1 µM)	16 (≈ 48.3 µM)	8 (≈ 24.1 µM)	64 (≈ 193 µM)	16 (≈ 48.3 µM)	1 (≈ 3.02 µM)	16 (≈ 48.3 µM)	2 (≈ 6.04 µM)	32 (≈ 96.6 µM)	32 (≈ 96.6 µM)	0.25 (≈ 0.754 µM)	MIC [29]: 32 µg/mL (≈ 96.6 µM); MIC [30]: 32 µg/mL (≈ 96.6 µM); MIC [31]: 32 µg/mL (≈ 96.6 µM); MIC [32]: 32 µg/mL (≈ 96.6 µM); MIC [37]: 1 µg/mL (≈ 3.02 µM)
